According to ChEMBL document CHEMBL4257503, “N-Acetyl-3-aminopyrazoles block the non-canonical NF-kB cascade by selectively inhibiting NIK” (Medchemcomm, 2018):

Experiments:
[1] = molecular target: T1, Inhibitor of nuclear factor kappa-B kinase subunit beta (Homo sapiens, UniProt O14920); experiment: Inhibition of recombinant human full-length N-terminal GST-fused/His6-tagged IKKbeta (M1 to S756 residues) expressed in Sf9 insect cells using ERLLDDRHDSGLDSMKDEE peptide as substrate measured after 60 mins by ADP-Glo kinase assay
T1 sequence (O14920 whole entry): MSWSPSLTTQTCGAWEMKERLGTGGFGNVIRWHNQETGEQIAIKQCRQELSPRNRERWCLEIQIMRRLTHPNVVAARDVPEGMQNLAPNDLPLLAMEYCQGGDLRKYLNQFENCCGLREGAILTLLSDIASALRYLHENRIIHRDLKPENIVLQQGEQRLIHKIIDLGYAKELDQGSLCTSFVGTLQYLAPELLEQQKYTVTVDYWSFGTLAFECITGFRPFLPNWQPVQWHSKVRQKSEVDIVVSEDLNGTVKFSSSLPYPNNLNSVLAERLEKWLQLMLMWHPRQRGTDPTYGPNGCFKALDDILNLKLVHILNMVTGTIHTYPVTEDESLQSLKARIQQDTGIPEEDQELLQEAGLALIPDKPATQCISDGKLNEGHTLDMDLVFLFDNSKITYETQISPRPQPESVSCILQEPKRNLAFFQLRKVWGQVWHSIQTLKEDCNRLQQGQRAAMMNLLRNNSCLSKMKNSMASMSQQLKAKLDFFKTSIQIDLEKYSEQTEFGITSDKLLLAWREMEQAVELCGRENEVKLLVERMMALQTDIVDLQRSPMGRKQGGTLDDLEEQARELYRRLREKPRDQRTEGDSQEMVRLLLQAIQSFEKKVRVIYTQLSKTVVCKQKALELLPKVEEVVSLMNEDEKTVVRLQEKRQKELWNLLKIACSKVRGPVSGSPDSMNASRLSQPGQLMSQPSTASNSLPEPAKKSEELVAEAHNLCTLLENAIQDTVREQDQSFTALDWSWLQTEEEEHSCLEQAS

[2] = molecular target: T2, Inhibitor of nuclear factor kappa-B kinase subunit epsilon (Homo sapiens, UniProt Q14164); experiment: Inhibition of recombinant human full-length N-terminal GST-fused/His6-tagged IKKepsilon (M1 to V716 residues) expressed in Sf9 insect cells using ERLLDDRHDSGLDSMKDEE peptide as substrate measured after 60 mins by ADP-Glo kinase assay
T2 sequence (Q14164 whole entry): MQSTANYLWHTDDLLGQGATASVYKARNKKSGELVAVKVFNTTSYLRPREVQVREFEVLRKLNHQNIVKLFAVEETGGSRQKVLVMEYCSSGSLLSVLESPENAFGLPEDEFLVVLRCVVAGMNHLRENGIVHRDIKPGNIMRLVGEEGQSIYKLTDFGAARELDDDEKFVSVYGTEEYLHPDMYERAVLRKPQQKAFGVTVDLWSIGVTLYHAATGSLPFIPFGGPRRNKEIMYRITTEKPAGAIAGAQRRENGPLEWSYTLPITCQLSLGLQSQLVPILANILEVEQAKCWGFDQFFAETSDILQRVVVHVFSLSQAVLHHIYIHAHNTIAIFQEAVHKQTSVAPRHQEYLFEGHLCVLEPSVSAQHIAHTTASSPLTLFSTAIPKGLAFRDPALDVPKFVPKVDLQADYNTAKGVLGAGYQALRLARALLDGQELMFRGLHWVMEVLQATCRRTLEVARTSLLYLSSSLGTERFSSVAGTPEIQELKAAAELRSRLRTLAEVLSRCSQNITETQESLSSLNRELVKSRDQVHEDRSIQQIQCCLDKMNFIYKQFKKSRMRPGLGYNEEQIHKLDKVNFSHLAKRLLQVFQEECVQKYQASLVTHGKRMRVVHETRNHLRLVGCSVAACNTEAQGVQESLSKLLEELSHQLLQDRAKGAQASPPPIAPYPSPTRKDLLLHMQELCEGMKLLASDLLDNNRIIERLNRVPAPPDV

[3] = molecular target: T3, Mitogen-activated protein kinase kinase kinase 14 (Homo sapiens, UniProt Q99558); experiment: Inhibition of recombinant human full-length N-terminal GST-fused/His6-tagged NIK (M1 to P947 residues) expressed in Sf9 insect cells using AKDVDQGSLCTSFVGTLQY peptide as substrate measured after 60 mins by ADP-Glo kinase assay
Target sequence in this assay (Q99558 whole entry, the tested form may be a part): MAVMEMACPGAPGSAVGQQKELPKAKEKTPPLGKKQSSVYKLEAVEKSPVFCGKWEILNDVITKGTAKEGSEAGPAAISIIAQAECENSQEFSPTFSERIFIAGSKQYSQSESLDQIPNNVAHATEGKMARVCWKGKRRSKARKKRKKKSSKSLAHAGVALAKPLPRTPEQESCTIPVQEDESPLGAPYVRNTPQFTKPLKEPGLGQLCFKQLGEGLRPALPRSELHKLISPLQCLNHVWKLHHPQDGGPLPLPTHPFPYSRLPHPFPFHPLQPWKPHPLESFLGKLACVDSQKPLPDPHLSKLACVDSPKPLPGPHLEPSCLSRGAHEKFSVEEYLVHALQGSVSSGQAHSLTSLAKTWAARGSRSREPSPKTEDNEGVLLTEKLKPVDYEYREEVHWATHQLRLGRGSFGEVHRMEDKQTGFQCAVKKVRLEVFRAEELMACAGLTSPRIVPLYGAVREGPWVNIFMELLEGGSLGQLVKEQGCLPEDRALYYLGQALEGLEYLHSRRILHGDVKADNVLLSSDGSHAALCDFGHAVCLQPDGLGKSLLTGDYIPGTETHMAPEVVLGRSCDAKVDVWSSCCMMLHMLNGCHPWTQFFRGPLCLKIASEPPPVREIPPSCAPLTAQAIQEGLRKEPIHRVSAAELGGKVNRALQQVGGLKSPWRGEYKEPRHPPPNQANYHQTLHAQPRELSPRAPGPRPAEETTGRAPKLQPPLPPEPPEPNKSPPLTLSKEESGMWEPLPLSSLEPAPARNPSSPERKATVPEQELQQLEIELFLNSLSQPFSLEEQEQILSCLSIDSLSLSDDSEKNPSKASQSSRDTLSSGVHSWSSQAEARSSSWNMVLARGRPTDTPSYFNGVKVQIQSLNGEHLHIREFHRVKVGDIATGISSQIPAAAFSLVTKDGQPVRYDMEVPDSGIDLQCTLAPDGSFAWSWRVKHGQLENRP

[4] = molecular target: T4, Inhibitor of nuclear factor kappa-B kinase subunit alpha (Homo sapiens, UniProt O15111); experiment: Inhibition of recombinant full length human His-tagged IKKalpha expressed in baculovirus expression system using ERLLDDRHDSGLDSMKDEE peptide as substrate measured after 60 mins by ADP-Glo kinase assay
T4 sequence (O15111 whole entry): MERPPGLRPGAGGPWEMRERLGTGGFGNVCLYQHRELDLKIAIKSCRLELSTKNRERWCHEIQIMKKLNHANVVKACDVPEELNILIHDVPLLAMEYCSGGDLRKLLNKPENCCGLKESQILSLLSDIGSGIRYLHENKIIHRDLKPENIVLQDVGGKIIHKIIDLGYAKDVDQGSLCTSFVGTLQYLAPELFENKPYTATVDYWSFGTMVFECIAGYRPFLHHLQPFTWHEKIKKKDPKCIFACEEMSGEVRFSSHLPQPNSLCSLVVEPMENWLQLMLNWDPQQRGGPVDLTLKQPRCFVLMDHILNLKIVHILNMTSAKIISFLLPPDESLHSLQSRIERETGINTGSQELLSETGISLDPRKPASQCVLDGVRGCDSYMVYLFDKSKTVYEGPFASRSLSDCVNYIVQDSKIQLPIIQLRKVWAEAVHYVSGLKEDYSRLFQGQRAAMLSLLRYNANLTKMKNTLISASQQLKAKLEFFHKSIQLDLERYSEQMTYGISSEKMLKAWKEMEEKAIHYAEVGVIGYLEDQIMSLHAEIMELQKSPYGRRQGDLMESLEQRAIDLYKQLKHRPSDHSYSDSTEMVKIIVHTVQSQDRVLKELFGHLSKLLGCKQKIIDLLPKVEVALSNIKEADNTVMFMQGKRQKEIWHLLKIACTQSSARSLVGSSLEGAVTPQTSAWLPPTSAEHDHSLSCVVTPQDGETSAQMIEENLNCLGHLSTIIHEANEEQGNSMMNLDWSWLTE
Procedure, shortened: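 Recombinant human IKKα, peptide substrate 100 µM, enzyme 8 ng/µL, ATP 1 µM in Tris-HCl pH 7.5 buffer with MgCl2, MnCl2, DTT, Na3VO4, BSA; 25°C, 60 min; ADP-Glo luminescence. Ten concentrations 0.005–100 µM; IC50 by nonlinear regression; means ± SD of three independent experiments.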

[5] = molecular target: T3, Mitogen-activated protein kinase kinase kinase 14; experiment: Inhibition of NIK-induced NFkappaB activation in human EJM cells at 25 uM after 6 hrs by dual luciferase reporter gene assay relative to control; format: cell-based
Procedure, shortened: (§1)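 Cells were nucleofected with the pGL4.32 NF-κB-RE firefly luciferase and pGL4.74 TK-Renilla plasmids (3 µg, 10:1 ratio) and cultured for 24 h at 37 °C. Compound (10, 25, 50 or 100 µM) was then added for 6 h. Firefly luminescence was normalised to Renilla from the same sample and expressed as % of vehicle control. Means ± SD of three independent experiments.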
Target sequence in this assay (Q99558 whole entry, looked up, the tested form may be a part): as the sequence (Q99558 whole entry, the tested form may be a part) above

[6] = tested on: MDA-MB-231; experiment: Inhibition of NFkappaB activation in human MDA-MB-231 cells at 100 uM after 6 hrs by dual luciferase reporter gene assay relative to control; format: cell-based; procedure, shortened: as §1
[7] = species: Homo sapiens; experiment: Inhibition of NFkappaB activation in human SKBR3 cells at 100 uM after 6 hrs by dual luciferase reporter gene assay relative to control; format: cell-based; procedure, shortened: as §1
[8] = Cytotoxicity against human MDA-MB-231 cells assessed as cell viability at 100 uM after 6 hrs by CellTiter Glo luminescent assay relative to control; format: cell-based; settings: read-out: Activity
Procedure, shortened: (§2)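 Cells seeded at 5 x 10^3 per well and exposed for 6 h to the compound (10, 25, 50 or 100 µM) or to DMSO vehicle. Viability was read as intracellular ATP by CellTiter Glo luminescence.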

[9] = Cytotoxicity against human EJM cells assessed as cell viability at 25 uM after 6 hrs by CellTiter Glo luminescent assay relative to control; format: cell-based; settings: read-out: Activity; procedure, shortened: as §2
[10] = Cytotoxicity against human SKBR3 cells assessed as cell viability at 100 uM after 6 hrs by CellTiter Glo luminescent assay relative to control; format: cell-based, SK-BR-3; settings: read-out: Activity; procedure, shortened: as §2
[11] = molecular target: T3, Mitogen-activated protein kinase kinase kinase 14; experiment: Inhibition of NIK-induced NFkappaB activation in human EJM cells at 50 uM after 6 hrs by dual luciferase reporter gene assay relative to control; format: cell-based; procedure, shortened: as §1
Target sequence in this assay (Q99558 whole entry, looked up, the tested form may be a part): as the sequence (Q99558 whole entry, the tested form may be a part) above

[12] = Cytotoxicity against human EJM cells assessed as cell viability at 50 uM after 6 hrs by CellTiter Glo luminescent assay relative to control; format: cell-based; settings: read-out: Activity; procedure, shortened: as §2
[13] = tested on: MDA-MB-231; experiment: Inhibition of NFkappaB activation in human MDA-MB-231 cells at 50 uM after 6 hrs by dual luciferase reporter gene assay relative to control; format: cell-based; procedure, shortened: as §1
[14] = Cytotoxicity against human MDA-MB-231 cells assessed as cell viability at 50 uM after 6 hrs by CellTiter Glo luminescent assay relative to control; format: cell-based; settings: read-out: Activity; procedure, shortened: as §2
[15] = molecular target: T3, Mitogen-activated protein kinase kinase kinase 14; experiment: Inhibition of NIK-induced NFkappaB activation in human EJM cells at 20 uM after 6 hrs by dual luciferase reporter gene assay relative to control; format: cell-based
Target sequence in this assay (Q99558 whole entry, looked up, the tested form may be a part): as the sequence (Q99558 whole entry, the tested form may be a part) above

[16] = species: Homo sapiens; experiment: Inhibition of NFkappaB activation in human SKBR3 cells at 50 uM after 6 hrs by dual luciferase reporter gene assay relative to control; format: cell-based; procedure, shortened: as §1
[17] = Cytotoxicity against human EJM cells assessed as cell viability at 20 uM after 6 hrs by CellTiter Glo luminescent assay relative to control; format: cell-based; settings: read-out: Activity
[18] = Cytotoxicity against human SKBR3 cells assessed as cell viability at 50 uM after 6 hrs by CellTiter Glo luminescent assay relative to control; format: cell-based, SK-BR-3; settings: read-out: Activity; procedure, shortened: as §2

Row | Compound | IC50 [1] [µM] | IC50 [2] [µM] | IC50 [3] [µM] | IC50 [4] [µM] | inhibition [5] [%] | inhibition [6] [%] | inhibition [7] [%] | viability at 6 h, 100 µM [8] [%] | viability at 6 h, 25 µM [9] [%] | viability at 6 h, 100 µM [10] [%] | inhibition [11] [%] | viability at 6 h, 50 µM [12] [%] | inhibition [13] [%] | viability at 6 h, 50 µM [14] [%] | inhibition [15] [%] | inhibition [16] [%] | viability at 6 h, 20 µM [17] [%] | viability at 6 h, 50 µM [18] [%]
1 | Cc1nn(C(=O)C2CCC2)c(N)c1-c1ccc(Cl)c(Cl)c1 | > 100 | > 100 | 2.9 | > 100 | 96.2 | 2.36 | 5.2 | ≥ 80 | ≥ 80 | ≥ 80 | – | – | – | – | – | – | – | –
2 | Cc1nn(C(=O)c2ccccc2)c(N)c1-c1ccc(Cl)c(Cl)c1 | > 100 | > 100 | 23 | > 100 | – | 13.8 | 0.31 | ≥ 80 | – | ≥ 80 | 75.2 | ≥ 80 | – | – | – | – | – | –
3 | CCC(=O)n1nc(C)c(-c2ccc(Cl)c(Cl)c2)c1N | > 100 | > 100 | 27.4 | > 100 | – | 10.3 | -3.14 | ≥ 80 | – | ≥ 80 | 66.8 | ≥ 80 | – | – | – | – | – | –
4 | Cc1n[nH]c(N)c1-c1ccc(Cl)cc1 | 37.9 | > 100 | 61.1 | > 100 | – | – | 4.2 | – | – | ≥ 80 | 10.4 | ≥ 80 | 29.9 | ≥ 80 | – | – | – | –
5 | CCCC(=O)n1nc(C)c(-c2ccc(Cl)c(Cl)c2)c1N | > 100 | > 100 | > 100 | > 100 | – | – | – | – | – | – | – | – | – | – | – | – | – | –
6 | Cc1c(N)n[nH]c1-c1ccc(Cl)c(Cl)c1 | 75.7 | > 100 | > 100 | > 100 | – | – | – | – | – | – | – | – | – | – | – | – | – | –
7 | Cc1ccc(-c2c(N)n[nH]c2C)cc1C | > 100 | > 100 | > 100 | > 100 | – | – | – | – | – | – | – | – | – | – | – | – | – | –
8 | Cc1[nH]nc(N)c1-c1cccc(Cl)c1 | > 100 | 93.4 | > 100 | > 100 | – | – | – | – | – | – | – | – | – | – | – | – | – | –
9 | Cc1n[nH]c(N)c1-c1ccccc1 | > 100 | > 100 | > 100 | > 100 | – | – | – | – | – | – | – | – | – | – | – | – | – | –
10 | Cc1cccc(-c2c(N)n[nH]c2C)c1 | > 100 | > 100 | > 100 | > 100 | – | – | – | – | – | – | – | – | – | – | – | – | – | –
11 | O=C(Nc1cc(Cl)c2c(c1)[nH]c1cnccc12)c1cccnc1 | 0.09 | > 100 | > 100 | > 100 | – | – | – | – | – | – | – | – | 87.9 | ≥ 80 | 89.3 | 3.6 | ≥ 80 | ≥ 80
12 | Cc1c(-c2ccc(Cl)c(Cl)c2)c(N)nn1C(=O)c1cccnc1 | > 100 | > 100 | > 100 | > 100 | – | – | – | – | – | – | – | – | – | – | – | – | – | –
13 | Cc1nn(C(=O)C2CCCCC2)c(N)c1-c1ccc(Cl)c(Cl)c1 | > 100 | > 100 | 3.3 | > 100 | 94.7 | 2.36 | 3.7 | ≥ 80 | ≥ 80 | ≥ 80 | – | – | – | – | – | – | – | –
